Format in all cases: functional
Assay [1] concerns Aspergillus flavus. Description: Antifungal activity against Aspergillus flavus NRRL 6541 after 48 hrs. Conditions: NRRL 6541, 48 h. The essentials:
(§1)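 Broth microdilution in 96-well plates at 1, 3, 5, 10 and 25 µg/mL, with eight replicate wells per level. Compound in MeOH was dried in the well, redissolved in 10 µL MeOH, then 200 µL potato dextrose broth with about 8000 conidia was added (about 4 × 10^4/mL). For A. flavus, conidia came from 14-day PDA cultures at 25 °C and were filtered through cheesecloth. Plates were incubated 48 h at 25 °C and read on a plate reader every 8-16 h against MeOH-only controls. MIC is the lowest level with no growth. Nystatin was the positive control. F. verticillioides was run analogously.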

Another assay has as its system Bacillus subtilis. Description: Antibacterial activity against Bacillus subtilis ATCC 6051 at 50 ug/disk. Conditions: read-out: IZ. The gist of the method: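 Standard paper-disk agar diffusion test at 50 µg per disk; activity read as the diameter of the inhibition zone in mm.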
The test system of assay [2] is Fusarium verticillioides. Description: Antifungal activity against Fusarium verticillioides NRRL 25457 after 48 hrs. Conditions: NRRL 25457, 48 h. The essentials:
as §1

The subject of the next assay is Candida albicans. Put plainly: Antimicrobial activity against Candida albicans ATCC 14053 at 100 ug/disk. Particulars: for zone of inhibition at 100 µg/disc: read-out: IZ.
For assay [3], the system named is Aspergillus flavus. Put plainly: Antifungal activity against Aspergillus flavus NRRL 6541 at 200 ug/disk. Conditions: read-out: IZ. The essentials:
(§2)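 Agar disk diffusion at 200 µg/disk against each fungal strain, scored as the inhibition zone diameter in mm.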

The test system of assay [4] is Fusarium verticillioides. Put plainly: Antifungal activity against Fusarium verticillioides NRRL 25457 at 200 ug/disk. Particulars: read-out: IZ. The gist of the method: as §2
Another assay relates to Staphylococcus aureus. Put plainly: Antibacterial activity against Staphylococcus aureus ATCC 29213 at 100 ug/disk. Conditions: for zone of inhibition at 100 µg/disc: read-out: IZ.
Assay [5] deals with Aspergillus flavus. Description: Antifungal activity against Aspergillus flavus NRRL 6541 at >25 ug/mL after 48 hrs relative to control. Conditions: in the assay text read “25 ug/mL” for “>25 ug/mL”. The gist of the method: as §1

The structures appear in SMILES notation. ≈ marks a conversion by molar mass, not a printed value. Calls of active or inactive are those of the source. The rule behind the calls is not given here. A value given as a limit tells only on which side of the number the result lay.

A word on the MIC: it is the lowest concentration that inhibits growth of the organism.

`O=C1C=CC2(Oc3cccc4cccc(c34)O2)[C@H]2[C@H]1[C@@H](O)C=C[C@H]2O` [DECASPIRONE A]: the values for the MIC against Aspergillus flavus [1] and against Fusarium verticillioides [2] were 10 µg/mL (≈ 29.7 µM) and 5 µg/mL (≈ 14.9 µM), respectively. Besides, the zone of inhibition at 50 µg/disc in the assay on Bacillus subtilis stood at 39 mm. The zone of inhibition at 100 µg/disc in the assay with Candida albicans worked out at 30 mm; in the assay with Staphylococcus aureus, 41 mm. Further, the zone of inhibition at 200 µg/disc in the assay with Aspergillus flavus [3] and in the assay with Fusarium verticillioides [4] was 20 mm each time.

Regarding `CC(=O)O[C@H]1C=C[C@@H](O)[C@@H]2[C@@H]1[C@@H](O)C=CC21Oc2cccc3cccc(c23)O1` [DECASPIRONE B], the zone of inhibition at 50 µg/disc with Bacillus subtilis came out at 19 mm. In addition, the outcome with Candida albicans and with Staphylococcus aureus was inactive.

In the case of `O=C1C=CC2(Oc3cccc4cccc(c34)O2)[C@H]2[C@H]1[C@@H](O)CC[C@H]2O` [DECASPIRONE C], the values for the MIC with Aspergillus flavus [1] and in the assay with Fusarium verticillioides [2] were over 25 µg/mL and 25 µg/mL (≈ 73.9 µM), respectively. Further, the zone of inhibition at 50 µg/disc in the assay with Bacillus subtilis worked out at 34 mm. The outcome in the assay with Candida albicans was inactive. Besides, the zone of inhibition at 200 µg/disc in the assay on Aspergillus flavus [3] stood at 15 mm; in the assay with Fusarium verticillioides [4] it was 26 mm. Further, the Activity in the assay with Aspergillus flavus [5] is recorded as 27%. The zone of inhibition at 100 µg/disc in the assay with Staphylococcus aureus was 28 mm.

With `CC(=O)O[C@@H]1C=C[C@H](O)[C@H]2C(=O)C=CC3(Oc4cccc5cccc(c45)O3)[C@@H]21` [DECASPIRONE D], in the assay on Bacillus subtilis, the zone of inhibition at 50 µg/disc worked out at 30 mm. Besides, the figures for the zone of inhibition at 100 µg/disc with Candida albicans and with Staphylococcus aureus were 13 mm and 30 mm, respectively.

Turning to `CC(=O)O[C@H]1C=C[C@@H](O)[C@@H]2[C@@H]1C(=O)C=CC21Oc2cccc3cccc(c23)O1` [DECASPIRONE E], in the assay on Bacillus subtilis, the zone of inhibition at 50 µg/disc stood at 30 mm. Also, the zone of inhibition at 100 µg/disc with Candida albicans worked out at 17 mm. Further, in the assay with Staphylococcus aureus, the outcome was inactive.

(Values after ChEMBL document CHEMBL1158117, “Decaspirones A-E, bioactive spirodioxynaphthalenes from the freshwater aquatic fungus Decaisnella thyridioides” (2006).)
